In ChEMBL document CHEMBL5346888, “Insight into non-nucleoside triazole-based systems as viral polymerases inhibitors” (Eur J Med Chem, 2023):

How the values were obtained:
[1] = biological target: Hepatitis C virus NS5B RNA-dependent RNA polymerase (Hepatitis C virus) (UniProt Q8JXU8); assay: Inhibition of Hepatitis C virus NS5B polymerase at 100 uM relative to control; conditions: Hepacivirus hominis
[2] = Selectivity index, ratio of CC50 for cytotoxicity against African green monkey Vero E6 cells assessed as reduction in cell viability to EC50 for antiviral activity against SARS-CoV-2 infected in African green monkey Vero E6 cells assessed as inhibition of virus growth; assay type: toxicity, cell-based, Vero C1008; conditions: read-out: Ratio CC50/EC50
[3] = system: SARS-CoV-2; assay: Antiviral activity against SARS-CoV-2 infected in African green monkey Vero E6 cells assessed as inhibition of virus growth; assay type: functional, organism-based; conditions: Severe acute respiratory syndrome coronavirus 2, Vero C1008
[4] = biological target: Hepatitis C virus NS5B RNA-dependent RNA polymerase (Hepatitis C virus, UniProt Q8JXU8); assay: Inhibition of Hepatitis C virus NS5B polymerase; set-up: species or system Hepacivirus hominis
Sequence of Hepatitis C virus NS5B RNA-dependent RNA polymerase (Q8JXU8 whole entry): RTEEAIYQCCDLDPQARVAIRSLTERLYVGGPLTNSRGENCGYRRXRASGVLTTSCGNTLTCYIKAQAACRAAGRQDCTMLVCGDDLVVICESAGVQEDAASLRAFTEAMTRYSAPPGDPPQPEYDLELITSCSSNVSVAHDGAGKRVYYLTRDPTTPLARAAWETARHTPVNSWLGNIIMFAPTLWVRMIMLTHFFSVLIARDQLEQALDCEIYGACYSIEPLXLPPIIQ

[5] = Selectivity index, ratio of CC50 for cytotoxicty against human Huh-7 cells to EC50 for antiviral activity against HCV infected in human Huh-7 cells assessed as reduction in viral infection; assay type: toxicity, cell-based; conditions: read-out: Ratio CC50/EC50
[6] = Cytotoxicity against dog MDCK cells assessed as reduction in cell viability by MTT assay; assay type: toxicity, cell-based, Canis lupus familiaris
[7] = system: Influenza A virus; assay: Antiviral activity against influenza A H1N1 infected in MDCK cells assessed as reduction in viral replication by plaque reduction assay; assay type: functional, organism-based
[8] = Selectivity index, ratio of CC50 for cytotoxicity against dog MDCK cells assessed as reduction in cell viability by MTT assay to EC50 for antiviral activity against influenza A H1N1 infected in MDCK cells assessed as reduction in viral replication by plaque reduction assay; assay type: toxicity, cell-based; conditions: read-out: Ratio CC50/EC50
[9] = system: Influenza A virus; assay: Antiviral activity against Influenza A virus H9N2 infected in MDCK cells assessed as inhibition of viral replication; assay type: functional, organism-based
[10] = Cytotoxicity against dog MDCK cells assessed as reduction in cell viability; assay type: toxicity, cell-based, Canis lupus familiaris
[11] = system: Human immunodeficiency virus 1; assay: Antiviral activity against HIV-1 harboring reverse transcriptase E138K mutant infected in human MT4 cells assessed as reduction in virus-induced cytopathic effect; assay type: functional, organism-based; conditions: Human immunodeficiency virus 1, MT4
[12] = system: Human immunodeficiency virus 1; assay: Antiviral activity against HIV-1 harboring reverse transcriptase K103N mutant infected in human MT4 cells assessed as reduction in virus-induced cytopathic effect; assay type: functional, organism-based; conditions: Human immunodeficiency virus 1, MT4
[13] = system: Human immunodeficiency virus 1; assay: Antiviral activity against HIV-1 harboring reverse transcriptase Y188L mutant infected in human MT4 cells assessed as reduction in virus-induced cytopathic effect; assay type: functional, organism-based; conditions: Human immunodeficiency virus 1, MT4
[14] = system: Human immunodeficiency virus 1; assay: Antiviral activity against HIV-1 harboring reverse transcriptase F227L/V106A double mutant infected in human MT4 cells assessed as reduction in virus-induced cytopathic effect; assay type: functional, organism-based; conditions: Human immunodeficiency virus 1, MT4
[15] = system: Human immunodeficiency virus 1; assay: Antiviral activity against wild type HIV-1 IIIB infected in human MT4 cells assessed as reduction in virus-induced cytopathicity by MTT assay; assay type: functional, organism-based; conditions: Human immunodeficiency virus 1, IIIB
Method in brief: (§1)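 MT-4 cells infected with wild-type HIV-1 IIIB, or with RES056 (K103N + Y181C double RT mutant) for the SI ratio line. Antiviral activity and cytotoxicity were both read by the tetrazolium (MTT) colorimetric method. […] SI was calculated as CC50/EC50.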

[16] = Selectivity index, ratio of CC50 for cytotoxicity against human MT4 cells assessed as reduction in cell viability to EC50 for antiviral activity against wild type HIV-1 IIIB infected in human MT4 cells; assay type: toxicity, cell-based; conditions: read-out: Ratio CC50/EC50; method in brief: as §1
[17] = system: Human immunodeficiency virus 1; assay: Antiviral activity against HIV-1 harboring reverse transcriptase Y181C mutant infected in human MT4 cells assessed as reduction in virus-induced cytopathic effect; assay type: functional, organism-based; conditions: Human immunodeficiency virus 1, MT4
[18] = system: Hepatitis C virus; assay: Antiviral activity against HCV assessed as reduction in viral growth; assay type: functional, organism-based, Hepacivirus hominis
[19] = biological target: CYP2D6 (Homo sapiens, UniProt P10635); assay: Inhibition of CYP2D6 (unknown origin); assay type: ADME
Sequence of CYP2D6 (P10635 whole entry): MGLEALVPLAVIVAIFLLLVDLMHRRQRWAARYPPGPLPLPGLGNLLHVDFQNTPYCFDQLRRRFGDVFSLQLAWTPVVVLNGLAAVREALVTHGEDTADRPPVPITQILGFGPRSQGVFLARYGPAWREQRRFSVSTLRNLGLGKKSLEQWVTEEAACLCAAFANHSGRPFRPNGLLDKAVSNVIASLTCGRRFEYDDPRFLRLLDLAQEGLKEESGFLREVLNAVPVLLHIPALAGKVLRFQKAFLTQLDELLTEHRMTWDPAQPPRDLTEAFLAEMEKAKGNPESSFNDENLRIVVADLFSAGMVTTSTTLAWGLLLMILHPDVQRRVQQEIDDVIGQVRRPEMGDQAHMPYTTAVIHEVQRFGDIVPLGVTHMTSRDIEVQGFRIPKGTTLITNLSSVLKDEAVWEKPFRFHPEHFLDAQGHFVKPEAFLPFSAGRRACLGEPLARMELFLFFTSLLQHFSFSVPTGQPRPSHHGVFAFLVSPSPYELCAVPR

[20] = Cytotoxicity against human HeLa cells assessed as reduction in cell viability incubated for 48 hrs by cellTiter-glo assay; assay type: toxicity, cell-based
[21] = system: Human immunodeficiency virus 1; assay: Antiviral activity against wild type HIV-1 infected in human HeLa cells assessed as reduction in viral growth incubated for 48 hrs by bright-glo luciferase assay; assay type: functional, organism-based; conditions: Human immunodeficiency virus 1, HeLa
[22] = system: Human immunodeficiency virus 1; assay: Antiviral activity against HIV-1 harboring K103N/Y181C double mutant infected in human HeLa cells assessed as reduction in viral growth incubated for 48 hrs by bright-glo luciferase assay; assay type: functional, organism-based; conditions: Human immunodeficiency virus 1, HeLa
[23] = Selectivity index, ratio of CC50 for cytotoxicity against human MT4 cells assessed as reduction in cell viability to EC50 for antiviral activity against HIV-1 RES056 infected in human MT4 cells; assay type: toxicity, cell-based; conditions: read-out: Ratio CC50/EC50; method in brief: as §1
[24] = system: Huh-7; assay: Anticancer activity against human Huh-7 cells measured after 72 hrs; assay type: functional, cell-based; conditions: Huh-7, 72 h
[25] = system: Human orthopneumovirus; assay: Antiviral activity against RSV A infected in human HEp-2 cells assessed as inhibition of virus-induced cytopathogenic effect; assay type: functional, organism-based; conditions: human respiratory syncytial virus
[26] = Antiviral activity against RSV B infected in human HEp-2 cells assessed as inhibition of virus-induced cytopathogenic effect; assay type: functional, cell-based; conditions: human respiratory syncytial virus
[27] = system: Human immunodeficiency virus 1; assay: Antiviral activity against wild type HIV-1 infected in human HeLa cells assessed as reduction in viral growth; assay type: functional, organism-based; conditions: Human immunodeficiency virus 1, HeLa
[28] = system: Human immunodeficiency virus 1; assay: Antiviral activity against HIV-1 harboring K103 N/Y181C double mutant infected in human HeLa cells assessed as reduction in viral growth; assay type: functional, organism-based; conditions: Human immunodeficiency virus 1, HeLa
[29] = Cytotoxicity against human MT4 cells assessed as reduction in cell viability; assay type: toxicity, cell-based; method in brief: as §1

Sequence of Hepatitis C virus NS5B RNA-dependent RNA polymerase (Hepatitis C virus) (Q8JXU8 as listed by the source): as the sequence (Q8JXU8 whole entry) above

CCc1cccc2c3c([nH]c12)C(CC)(Cc1n[nH]c(=S)n1-c1ccccc1)OCC3 (stereo unspecified)
inhibition [1]: 49.5%

COc1ccc(-n2cc(COC(=O)c3cnccn3)nn2)cc1
selectivity ratio [2]: 3.2 | IC50 [3]: 120 nM

CCc1cccc2c3c([nH]c12)C(CC)(Cc1n[nH]c(=S)n1CC)OCC3 (stereo unspecified)
inhibition [1]: 74.6% | IC50 [4]: 21600 nM

O=C(CC(=O)c1nnc[nH]1)c1ccc(OCc2ccc(F)cc2)cc1
selectivity ratio [5]: > 128

CCc1cc(CC[C@@]2(C3CCCC3)CC(O)=C(Cc3nc4nc(C)cc(C)n4n3)C(=O)O2)cc(CC)n1
IC50 [4]: 12 nM

CCCCn1c(CC2(CC)OCCc3c2[nH]c2c(CC)cccc32)n[nH]c1=S (stereo unspecified)
inhibition [1]: 72.3% | IC50 [4]: 25400 nM

O=C(OCc1cn(-c2ccc(Cl)cc2)nn1)c1cnccn1
selectivity ratio [2]: 1.7 | IC50 [3]: 1150 nM

O=C(OCc1cn(-c2ccc(F)cc2)nn1)c1cnccn1
selectivity ratio [2]: 0.3 | IC50 [3]: 12200 nM

CCc1cc(CC[C@]2(C3CCCC3)CC(O)=C(Cc3nc4nc(C)cc(C)n4n3)C(=O)O2)cc(CC)n1 [FILIBUVIR]
IC50 [4]: 7 nM

CCCn1c(CC2(CC)OCCc3c2[nH]c2c(CC)cccc32)n[nH]c1=S (stereo unspecified)
inhibition [1]: 69% | IC50 [4]: 26000 nM

CCc1c(C)nc2nnc(-c3ccccc3Cl)n2c1O
CC50 [6]: 125000 nM | EC50 [7]: 550 nM | selectivity ratio [8]: 227 | EC50 [9]: 90 nM

COc1ccc(C(=O)Nc2nc3n(n2)C(c2ccccc2)C=C(C)N3)cc1 (stereo unspecified)
CC50 [10]: > 250000 nM

CC(C)Nc1cccnc1N1CCN(C(=O)c2cc3cc(NS(C)(=O)=O)ccc3[nH]2)CC1 [DELAVIRDINE]
EC50 [11]: 51 nM | EC50 [12]: 3000 nM | EC50 [13]: 840 nM | EC50 [14]: 2270 nM | EC50 [15]: 38 nM | selectivity ratio [16]: 733 | EC50 [17]: 2460 nM

Cc1cc(C)n2nc(CC3=C(O)CC(CCc4ccc(C(C)(C)C#N)c(F)c4)(C4CCCC4)OC3=O)nc2n1 (stereo unspecified)
EC50 [18]: 15 nM | IC50 [4]: 3 nM

NC(=O)c1nc(F)cnc1O
selectivity ratio [2]: 3.8 | IC50 [3]: 1380 nM

Cc1cc(C)n2nc(CC3=C(O)CC(CCc4ccc(C(C)(C)O)c(F)c4)(C4CCCC4)OC3=O)nc2n1 (stereo unspecified)
IC50 [19]: > 6000 nM | IC50 [4]: 140 nM

NS(=O)(=O)c1ccc(NC(=O)CSc2nnc(Br)n2-c2ccc(C3CC3)c3ccccc23)c(Cl)c1
CC50 at 48 h [20]: ≥ 3000 nM | EC50 [21]: 0.14 nM | EC50 [22]: 0.23 nM

Cc1cc(C)c(Oc2cc(Nc3ccc(C#N)cc3)ncc2C(=O)NCc2cn(CC(=O)N3CCCC3)nn2)c(C)c1
selectivity ratio [23]: 41 | EC50 [15]: 20 nM | selectivity ratio [16]: 2100

Cc1cc(C)c(Oc2cc(Nc3ccc(C#N)cc3)ncc2C(=O)NCc2cn(CC(=O)N3CCOCC3)nn2)c(C)c1
selectivity ratio [23]: 12 | EC50 [15]: 20 nM | selectivity ratio [16]: 9280

CCc1cccc2c3c([nH]c12)C(CC)(Cc1n[nH]c(=S)n1Cc1ccccc1)OCC3 (stereo unspecified)
inhibition [1]: 3.78%

Cc1cc(C)c(Oc2cc(Nc3ccc(C#N)cc3)ncc2C(=O)NCc2cn(CCC#N)nn2)c(C)c1
selectivity ratio [23]: 17 | selectivity ratio [16]: 2040

COc1ccccc1-n1cc(COC(=O)c2cnccn2)nn1
selectivity ratio [2]: 2.1 | IC50 [3]: 1080 nM

CCc1cccc2c3c([nH]c12)C(CC)(Cc1n[nH]c(=S)n1C1CCCCC1)OCC3 (stereo unspecified)
inhibition [1]: 45.6%

C=CCn1c(CC2(CC)OCCc3c2[nH]c2c(CC)cccc32)n[nH]c1=S (stereo unspecified)
inhibition [1]: 58.2% | IC50 [4]: 40300 nM

CCc1cccc2c3c([nH]c12)C(CC)(Cc1n[nH]c(=S)n1C)OCC3 (stereo unspecified)
inhibition [1]: 78.9% | IC50 [4]: 14800 nM | EC50 [24]: 4290 nM

CCC(C#N)(CC)c1ccc(CCC2(C3CCCC3)CC(O)=C(Cc3nc4nc(C)cc(C)n4n3)C(=O)O2)cc1F (stereo unspecified)
IC50 [19]: > 6000 nM | IC50 [4]: 5 nM

O=C(OCc1cn(-c2ccc([N+](=O)[O-])cc2)nn1)c1cnccn1
selectivity ratio [2]: 10.3 | IC50 [3]: 477 nM

CCc1cc(CCC2(C3CCCC3)CC(O)=C(Cc3nc4nc(C)cc(C)n4n3)C(=O)O2)cc(CC)n1 (stereo unspecified)
IC50 [4]: 16 nM

COc1cc(-c2noc(-c3nnn(-c4ccccc4Cl)c3C)n2)cc(OC)c1OC
EC50 [25]: 1000 nM | EC50 [26]: 1000 nM

O=C(OCc1cn(-c2ccccc2Cl)nn1)c1cnccn1
selectivity ratio [2]: 3.7 | IC50 [3]: 952 nM

Cc1ccc(NC(=O)CSc2nnc(C)n2-c2ccccc2)c(Br)c1
EC50 [27]: 100 nM | EC50 [28]: 1300 nM

Cc1ccnc2c1NC(=O)c1cccnc1N2C1CC1 [NEVIRAPINE]
CC50 [29]: > 15000 nM
